# Data reported in ChEMBL document CHEMBL1156778, “Synthesis and structure-activity studies of biphenyl analogues of the tuberculosis drug (6S)-2-nitro-6-{[4-(trifluoromethoxy)benzyl]oxy}-6,7-dihydro-5H-imidazo[2,1-b][1,3]oxazine (PA-824)” (J Med Chem, 2010).
# Legend:
# [1] = system: Mycobacterium tuberculosis; test: Antitubercular activity against Mycobacterium tuberculosis H37Rv in anaerobic condition after 7 days by low oxygen recovery assay; assay type: functional; details: 168 h
# Vero = test: Cytotoxicity against african green monkey Vero cells after 72 hrs by MTS assay; assay type: cell-based; details: Chlorocebus sabaeus
# Summary of the method: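 VERO cells (CCL-81), 72 h exposure, tetrazolium dye read-out.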
# [2] = system: Mycobacterium tuberculosis; test: Antitubercular activity against Mycobacterium tuberculosis H37Rv in aerobic condition after 7 days by microplate alamar blue assay; assay type: functional; details: 168 h
# Summary of the method: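 M. tuberculosis H37Rv, replicating culture; 8-day microplate assay with Alamar blue added on day 7 to read growth. […] Mean of at least two independent determinations ± SD.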
Compound,MIC [1] [µM],IC50 (Vero) [µM],MIC [2] [µM]
O=[N+]([O-])c1cn2c(n1)OC[C@@H](OCc1cccc(-c3cccc(OC(F)(F)F)c3)c1)C2,3.5,> 125,0.4
CSc1cccc(-c2cccc(CO[C@@H]3COc4nc([N+](=O)[O-])cn4C3)c2)c1,1.4,> 125,0.07
Cc1cccc(C)c1-c1ccc(CO[C@@H]2COc3nc([N+](=O)[O-])cn3C2)cc1,0.93,> 125,0.39
Nc1cccc(-c2ccc(CO[C@@H]3COc4nc([N+](=O)[O-])cn4C3)cc2)c1,1.4,> 125,0.12
O=[N+]([O-])c1cn2c(n1)OC[C@@H](OCc1ccc(-c3ccccc3F)cc1)C2,0.67,> 125,0.19
CSc1cccc(-c2ccccc2CO[C@@H]2COc3nc([N+](=O)[O-])cn3C2)c1,3.2,> 125,0.81
N#Cc1ccc(-c2cccc(CO[C@@H]3COc4nc([N+](=O)[O-])cn4C3)c2)cc1,4.8,> 125,0.23
COc1cc(-c2ccc(CO[C@@H]3COc4nc([N+](=O)[O-])cn4C3)cc2)ccc1F,1.5,> 125,0.045
O=[N+]([O-])c1cn2c(n1)OC[C@@H](OCc1ccc(-c3cc(F)c(F)c(F)c3)cc1)C2,0.76,> 125,0.04
CC(C)(C)OCc1ccc(-c2ccc(CO[C@@H]3COc4nc([N+](=O)[O-])cn4C3)cc2)cc1,3.1,> 125,0.077
O=[N+]([O-])c1cn2c(n1)OC[C@@H](OCc1ccc(-c3cccc(C(F)(F)F)c3)cc1)C2,1.3,> 125,0.067
CSc1ccccc1-c1ccc(CO[C@@H]2COc3nc([N+](=O)[O-])cn3C2)cc1,1.4,> 125,0.087
CC(C)c1cccc(-c2ccc(CO[C@@H]3COc4nc([N+](=O)[O-])cn4C3)cc2)c1,4.2,> 125,0.14
O=[N+]([O-])c1cn2c(n1)OC[C@@H](OCc1ccc(-c3cccc(O)c3)cc1)C2,3.1,> 125,0.14
O=[N+]([O-])c1cn2c(n1)OC[C@@H](OCc1ccc(-c3cccc(OC(F)(F)F)c3)cc1)C2,1.4,> 125,0.077
O=[N+]([O-])c1cn2c(n1)OC[C@@H](OCc1ccc(-c3cccc(F)c3)cc1)C2,2.2,> 125,0.045
O=[N+]([O-])c1cn2c(n1)OC[C@@H](OCc1ccc(-c3ccc(OC(F)(F)F)c([N+](=O)[O-])c3)cc1)C2,1.6,> 125,0.045
O=[N+]([O-])c1cn2c(n1)OC[C@@H](OCc1ccc(-c3ccccc3C(F)(F)F)cc1)C2,1.6,> 125,0.077
COc1cccc(OC)c1-c1ccc(CO[C@@H]2COc3nc([N+](=O)[O-])cn3C2)cc1,1,> 125,0.31
N#Cc1cccc(-c2ccc(CO[C@@H]3COc4nc([N+](=O)[O-])cn4C3)cc2)c1,1.3,> 125,0.12
CSc1cccc(-c2ccc(CO[C@@H]3COc4nc([N+](=O)[O-])cn4C3)cc2)c1,0.95,> 125,0.077

Compound,MIC [1] [µM],IC50 (Vero) [µM],MIC [2] [µM]
O=[N+]([O-])c1cn2c(n1)OC[C@@H](OCc1cccc(-c3ccccc3)c1)C2,2.1,> 125,0.095
O=[N+]([O-])c1cn2c(n1)OC[C@@H](OCc1ccc(-c3ccc(Cl)cc3)cc1)C2,2.7,> 125,0.015
O=[N+]([O-])c1cn2c(n1)OC[C@@H](OCc1cccc(-c3ccc4ccccc4c3)c1)C2,3.2,> 125,0.12
COc1cc(OC)cc(-c2ccc(CO[C@@H]3COc4nc([N+](=O)[O-])cn4C3)cc2)c1,0.79,> 125,0.28
CC(C)c1ccc(-c2ccc(CO[C@@H]3COc4nc([N+](=O)[O-])cn4C3)cc2)cc1,> 32,> 125,0.1
Cc1cc(-c2ccc(CO[C@@H]3COc4nc([N+](=O)[O-])cn4C3)cc2)cc(C)c1O,1.5,> 125,0.3
COc1cccc(Cl)c1-c1ccc(CO[C@@H]2COc3nc([N+](=O)[O-])cn3C2)cc1,0.74,> 125,0.055
O=[N+]([O-])c1cn2c(n1)OC[C@@H](OCc1cccc(-c3ccc(F)cc3)c1)C2,3.8,> 125,0.077
O=[N+]([O-])c1cn2c(n1)OC[C@@H](OCc1cccc(-c3ccc(OC(F)F)cc3)c1)C2,2.8,> 125,0.06
O=[N+]([O-])c1cn2c(n1)OC[C@@H](OCc1ccc(-c3ccc(C(F)(F)F)c(Cl)c3)cc1)C2,0.97,> 125,0.06
O=[N+]([O-])c1cn2c(n1)OC[C@@H](OCc1ccc(-c3ccccc3OC(F)(F)F)cc1)C2,0.97,> 125,0.035
O=[N+]([O-])c1cccc(-c2ccc(CO[C@@H]3COc4nc([N+](=O)[O-])cn4C3)cc2)c1,0.76,> 125,0.13
COc1ccc(-c2ccc(CO[C@@H]3COc4nc([N+](=O)[O-])cn4C3)cc2)cc1,6.8,> 125,0.065
CC(C)Oc1ccc(-c2ccc(CO[C@@H]3COc4nc([N+](=O)[O-])cn4C3)cc2)cc1,3.8,> 125,0.25
O=[N+]([O-])c1cn2c(n1)OC[C@@H](OCc1ccc(-c3ccc(Cl)c(O)c3)cc1)C2,2.1,> 125,0.2
O=[N+]([O-])c1cn2c(n1)OC[C@@H](OCc1ccc(-c3cccc(Cl)c3)cc1)C2,1.6,> 125,0.06
O=[N+]([O-])c1cn2c(n1)OC[C@@H](OCc1ccc(-c3ccccc3Oc3ccccc3)cc1)C2,1.8,> 125,0.06
O=[N+]([O-])c1cn2c(n1)OC[C@@H](OCc1ccc(-c3cccc(OCCCO)c3)cc1)C2,3.2,> 125,0.18
O=[N+]([O-])c1cn2c(n1)OC[C@@H](OCc1ccc(-c3ccc4ccccc4c3)cc1)C2,0.87,> 125,0.045
O=Cc1cccc(-c2ccc(CO[C@@H]3COc4nc([N+](=O)[O-])cn4C3)cc2)c1,0.57,> 125,0.14
N#Cc1cccc(-c2cccc(CO[C@@H]3COc4nc([N+](=O)[O-])cn4C3)c2)c1,3.7,> 125,0.17

Compound,MIC [1] [µM],IC50 (Vero) [µM],MIC [2] [µM]
O=Cc1ccc(-c2ccc(CO[C@@H]3COc4nc([N+](=O)[O-])cn4C3)cc2)cc1,1,> 125,0.2
O=[N+]([O-])c1cn2c(n1)OC[C@@H](OCc1ccc(-c3ccccc3)cc1)C2,3.9,> 125,0.045
O=[N+]([O-])c1cn2c(n1)OC[C@@H](OCc1cccc(-c3ccc(OC(F)(F)F)cc3)c1)C2,2.2,> 125,0.11
O=[N+]([O-])c1cn2c(n1)OC[C@@H](OCc1ccc(-c3ccccc3Cl)cc1)C2,1.5,> 125,0.15
O=[N+]([O-])c1cn2c(n1)OC[C@@H](OCc1cccc(-c3cccc(F)c3)c1)C2,2.7,> 125,0.18
O=Cc1ccccc1-c1ccc(CO[C@@H]2COc3nc([N+](=O)[O-])cn3C2)cc1,0.78,> 125,0.08
CSc1ccc(-c2ccc(CO[C@@H]3COc4nc([N+](=O)[O-])cn4C3)cc2)cc1,0.95,> 125,0.075
O=[N+]([O-])c1cn2c(n1)OC[C@@H](OCc1ccc(-c3ccccc3O)cc1)C2,4.6,> 125,0.12
COc1ccc(-c2cccc(CO[C@@H]3COc4nc([N+](=O)[O-])cn4C3)c2)cc1F,2.2,> 125,0.19
O=[N+]([O-])c1cn2c(n1)OC[C@@H](OCc1ccc(-c3cccc(-c4ccccc4)c3)cc1)C2,0.88,> 125,0.31
O=[N+]([O-])c1cn2c(n1)OC[C@@H](OCc1ccc(-c3ccc(F)c(F)c3)cc1)C2,1.2,> 125,0.03
O=[N+]([O-])c1cn2c(n1)OC[C@@H](OCc1ccc(-c3cccc(OCCO)c3)cc1)C2,5.4,> 125,0.46
COc1c(F)cc(-c2ccc(CO[C@@H]3COc4nc([N+](=O)[O-])cn4C3)cc2)cc1F,1.3,> 125,0.045
COc1cc(C)c(-c2ccc(CO[C@@H]3COc4nc([N+](=O)[O-])cn4C3)cc2)c(C)c1,0.94,> 125,0.58
CSc1ccc(-c2cccc(CO[C@@H]3COc4nc([N+](=O)[O-])cn4C3)c2)cc1,0.93,> 125,0.095
O=[N+]([O-])c1cn2c(n1)OC[C@@H](OCc1ccc(-c3ccc(-c4ccccc4)cc3)cc1)C2,> 32,> 125,0.09
COc1ccccc1-c1ccc(CO[C@@H]2COc3nc([N+](=O)[O-])cn3C2)cc1,1.4,> 125,0.065
CC(C)(C)c1ccc(-c2ccc(CO[C@@H]3COc4nc([N+](=O)[O-])cn4C3)cc2)cc1,> 32,> 125,0.095
O=[N+]([O-])c1cn2c(n1)OC[C@@H](OCc1cccc(-c3ccc(C(F)(F)F)cc3)c1)C2,2.9,> 125,0.12
